Data as given in ChEMBL document CHEMBL2177065, “14-Alkoxy- and 14-acyloxypyridomorphinans: μ agonist/δ antagonist opioid analgesics with diminished tolerance and dependence side effects” (J Med Chem, 2012).
Active and inactive are the calls of the source.

How the values were obtained:
Mu-type opioid receptor [1] = target: T1, Mu-type opioid receptor (Homo sapiens, UniProt P35372); assay: Displacement of [3H]DAMGO from human mu opioid receptor expressed in CHO cells by scintillation counting analysis; assay type: cell-based
T1 sequence (P35372 whole entry): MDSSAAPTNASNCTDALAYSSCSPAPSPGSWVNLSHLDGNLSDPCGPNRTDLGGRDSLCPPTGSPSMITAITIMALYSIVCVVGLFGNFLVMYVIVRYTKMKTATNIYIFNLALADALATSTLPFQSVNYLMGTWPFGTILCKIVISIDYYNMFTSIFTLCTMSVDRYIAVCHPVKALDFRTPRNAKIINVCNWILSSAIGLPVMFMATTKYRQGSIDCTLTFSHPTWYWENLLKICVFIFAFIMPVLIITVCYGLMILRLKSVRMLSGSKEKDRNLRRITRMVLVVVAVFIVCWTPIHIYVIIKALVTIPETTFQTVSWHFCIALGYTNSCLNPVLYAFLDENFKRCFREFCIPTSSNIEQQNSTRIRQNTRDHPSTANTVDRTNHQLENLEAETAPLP

Homo sapiens [2] = species on record: Homo sapiens; assay: Selectivity ratio of Ki for human kappa opioid receptor to Ki for human delta opioid receptor
[3] = target: Delta-type opioid receptor (Homo sapiens, UniProt P41143); assay: Displacement of [3H]DADLE from human delta opioid receptor expressed in CHO cells by scintillation counting analysis; assay type: cell-based
Delta-type opioid receptor (Homo sapiens, UniProt P41143), sequence (P41143 whole entry): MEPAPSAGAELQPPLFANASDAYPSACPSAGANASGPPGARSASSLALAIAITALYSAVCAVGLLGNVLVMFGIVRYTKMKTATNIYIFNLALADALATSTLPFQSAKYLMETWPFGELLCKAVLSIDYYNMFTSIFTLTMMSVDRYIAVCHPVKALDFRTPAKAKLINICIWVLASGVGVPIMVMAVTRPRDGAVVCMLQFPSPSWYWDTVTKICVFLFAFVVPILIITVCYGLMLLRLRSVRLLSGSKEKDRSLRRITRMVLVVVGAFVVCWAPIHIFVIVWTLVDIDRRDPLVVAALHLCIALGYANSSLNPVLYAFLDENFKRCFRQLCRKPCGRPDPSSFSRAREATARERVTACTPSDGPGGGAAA

Mu-type opioid receptor [4] = target: T1, Mu-type opioid receptor; assay: Agonist activity at human mu opioid receptor expressed in CHO cells assessed as [35S]GTPgammaS binding by scintillation counting analysis relative to DAMGO; assay type: functional, cell-based
Method in brief: (§1)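 Human KOR or MOR in CHO cell membranes (50 µg protein), 3 h at 25 °C, pH 7.4 Tris buffer with 100 mM NaCl, 10 mM MgCl2, 1 mM EDTA, 1 mM DTT, 0.1% BSA, GDP 40 µM and [35S]GTP-γ-S 50 pM. Stimulation = (S−B)/B×100, with Emax relative to U69,593 (KOR) or DAMGO (MOR). Curves were ten points, ≥3 experiments pooled. Antagonist Ke was taken from the shift in standard agonist EC50.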

[5] = Agonist activity at delta opioid receptor expressed in rat/mouse NG108-15 cells assessed as [35S]GTPgammaS binding by scintillation counting analysis relative to DADLE; assay type: functional, cell-based
Method in brief: (§2)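 NG108-15 cell membranes (50 µg protein), 3 h at 25 °C, pH 7.4 Tris buffer with 100 mM NaCl, 10 mM MgCl2, 1 mM EDTA, 1 mM DTT, 0.1% BSA, GDP 40 µM and [35S]GTP-γ-S 50 pM. Nonspecific binding with 40 µM GTP-γ-S; filtration and scintillation counting. Stimulation = (S−B)/B×100, with Emax relative to DADLE. Curves were ten points, ≥3 experiments pooled. Ke was taken from the shift in standard agonist EC50.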

[6] = target: T2, Kappa-type opioid receptor (Homo sapiens, UniProt P41145); assay: Displacement of [3H]U69,593 from human kappa opioid receptor expressed in CHO cells by scintillation counting analysis; assay type: cell-based
T2 sequence (P41145 whole entry): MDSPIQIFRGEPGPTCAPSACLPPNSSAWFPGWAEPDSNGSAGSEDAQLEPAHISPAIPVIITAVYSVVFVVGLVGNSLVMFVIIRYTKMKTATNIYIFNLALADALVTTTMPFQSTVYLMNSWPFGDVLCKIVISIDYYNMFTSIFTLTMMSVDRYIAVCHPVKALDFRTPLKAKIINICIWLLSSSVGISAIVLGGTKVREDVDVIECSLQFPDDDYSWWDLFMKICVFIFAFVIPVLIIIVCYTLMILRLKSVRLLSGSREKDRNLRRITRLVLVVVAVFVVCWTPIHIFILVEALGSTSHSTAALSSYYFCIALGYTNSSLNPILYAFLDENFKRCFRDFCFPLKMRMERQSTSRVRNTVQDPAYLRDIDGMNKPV

Homo sapiens [7] = species on record: Homo sapiens; assay: Selectivity ratio of Ki for human mu opioid receptor to Ki for human delta opioid receptor
[8] = target: T2, Kappa-type opioid receptor; assay: Agonist activity at human kappa opioid receptor expressed in CHO cells assessed as [35S]GTPgammaS binding by scintillation counting analysis; assay type: functional, cell-based; method in brief: as §1
[9] = target: T2, Kappa-type opioid receptor; assay: Agonist activity at human kappa opioid receptor expressed in CHO cells assessed as [35S]GTPgammaS binding by scintillation counting analysis relative to U69,593; assay type: functional, cell-based; method in brief: as §1
[10] = system: Delta-type opioid receptor; assay: Antagonist activity at delta opioid receptor expressed in rat/mouse NG108-15 cells assessed as [35S]GTPgammaS binding by scintillation counting analysis; assay type: functional, cell-based; method in brief: as §2
Mu-type opioid receptor [11] = target: T1, Mu-type opioid receptor; assay: Agonist activity at human mu opioid receptor expressed in CHO cells assessed as [35S]GTPgammaS binding by scintillation counting analysis; assay type: functional, cell-based; method in brief: as §1
[12] = target: T2, Kappa-type opioid receptor; assay: Agonist activity at human kappa opioid receptor expressed in CHO cells assessed as [35S]GTPgammaS binding at 10 uM by scintillation counting analysis; assay type: functional, cell-based; method in brief: as §1
[13] = system: Delta-type opioid receptor; assay: Agonist activity at delta opioid receptor expressed in rat/mouse NG108-15 cells assessed as [35S]GTPgammaS binding at 10 uM by scintillation counting analysis; assay type: functional, cell-based; method in brief: as §2
Mu-type opioid receptor [14] = target: T1, Mu-type opioid receptor; assay: Agonist activity at human mu opioid receptor expressed in CHO cells assessed as [35S]GTPgammaS binding at 10 uM by scintillation counting analysis; assay type: functional, cell-based; method in brief: as §1
Mus musculus [15] = assay: Antinociceptive activity in icv dosed ICR mouse assessed as warm-water tail-withdrawal latency by tail flick assay; assay type: functional
Method in brief: (§3)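 Male ICR mice dosed i.c.v. in 5 µL (test compounds in 100% DMSO, morphine in water) under light ether anaesthesia. Tail withdrawal from 55 °C water, 10 s cutoff, tested 10–180 min post-injection. %MPE computed against pre-drug baseline. A50 with 95% confidence limits by linear regression at time of peak effect.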

Mus musculus [16] = assay: Antinociceptive activity in icv dosed ICR mouse assessed as warm-water tail-withdrawal latency by tail flick assay in presence of naloxone; assay type: functional, organism-based
Mus musculus [17] = assay: Antinociceptive activity in ICR mouse assessed as warm-water tail-withdrawal latency at 10 nmol, icv by tail flick assay; assay type: functional; method in brief: as §3
Mus musculus [18] = assay: Antinociceptive activity in ICR mouse assessed as warm-water tail-withdrawal latency at 1 nmol, icv by tail flick assay; assay type: functional; method in brief: as §3

Row | SMILES | Ki (Mu-type opioid receptor [1]) | Ratio Ki (Homo sapiens [2]) | Ki [3] | Emax (Mu-type opioid receptor [4]) | Emax [5] | Ki [6] | Ratio Ki (Homo sapiens [7]) | EC50 [8] | Emax [9] | Ke [10] | EC50 (Mu-type opioid receptor [11]) | Activity [12] | Activity [13] | Activity (Mu-type opioid receptor [14]) | A50 (Mus musculus [15]) | Activity (Mus musculus [15]) | Activity (Mus musculus [16]) | %max (Mus musculus [17]) | %max (Mus musculus [18])
1 | CN1CC[C@]23c4c5ccc(O)c4O[C@H]2c2ncc(-c4ccc(Cl)cc4)cc2C[C@@]3(OC(=O)Cc2ccccc2)[C@H]1C5 | 1.43 nM | 18 | 0.97 nM | 122% | 27% | 17 nM | 1.5 | 109 nM | 36% | 3.38 nM | 87 nM |  |  |  |  |  |  |  | 
2 | CN1CC[C@]23c4c5ccc(O)c4O[C@H]2c2ncc(-c4ccc(Cl)cc4)cc2C[C@@]3(OC(=O)c2ccccc2)[C@H]1C5 | 84 nM | 6.6 | 17 nM | 55% |  | 112 nM | 4.9 |  |  | 45 nM | 4620 nM | inactive | inactive |  |  |  |  |  | 
3 | O=C(Cc1ccccc1)O[C@@]12Cc3cc(-c4ccc(Cl)cc4)cnc3[C@@H]3Oc4c(O)ccc5c4[C@@]31CCN(CC1CC1)[C@@H]2C5 | 1.04 nM | 2.3 | 1.33 nM |  |  | 3.1 nM | 0.78 | 26 nM | 34% | 0.37 nM |  |  | inactive | inactive |  |  |  |  | 
4 | CO[C@@]12Cc3cc(-c4ccc(Cl)cc4)cnc3[C@@H]3Oc4c(O)ccc5c4[C@@]31CCN(C)[C@@H]2C5 | 7.89 nM | 17 | 1.63 nM | 118% |  | 28 nM | 4.8 | 633 nM | 36% | 1.6 nM | 379 nM |  | inactive |  | 1.44 nmol | Dose-dependent effect | inactive | 98% | 
5 | Oc1ccc2c3c1O[C@H]1c4ncc(-c5ccc(Cl)cc5)cc4C[C@@]4(OCc5ccccc5)[C@@H](C2)N(CC2CC2)CC[C@]314 | 8.42 nM | 2.8 | 1.91 nM |  |  | 5.33 nM | 4.4 | 27 nM | 15% | 0.64 nM |  |  | inactive | inactive |  |  |  |  | 
6 | CO[C@@]12Cc3cc(-c4ccc(Cl)cc4)cnc3[C@@H]3Oc4c(O)ccc5c4[C@@]31CCN(CC1CC1)[C@@H]2C5 | 41.9 nM | 2.8 | 1.95 nM |  |  | 5.37 nM | 22 |  |  |  |  |  | inactive | inactive |  |  |  |  | 
7 | CN1CC[C@]23c4c5ccc(O)c4O[C@H]2c2ncc(-c4ccc(Cl)cc4)cc2C[C@@]3(OCc2ccccc2)[C@H]1C5 | 4.69 nM | 28 | 1.78 nM | 119% | 52% | 49 nM | 2.6 | 215 nM | 32% | 4.54 nM | 301 nM |  |  |  |  |  |  |  | 
8 | CN1CC[C@]23c4c5ccc(O)c4O[C@H]2c2ncc(-c4ccc(Cl)cc4)cc2C[C@@]3(OC/C=C/c2ccccc2)[C@H]1C5 | 0.41 nM | 1.4 | 1.14 nM | 130% | 84% | 1.55 nM | 0.36 |  |  |  | 4.27 nM |  |  |  | 0.23 nmol | Dose-dependent effect | inactive |  | 91%
9 | O=C(O[C@@]12Cc3cc(-c4ccc(Cl)cc4)cnc3[C@@H]3Oc4c(O)ccc5c4[C@@]31CCN(CC1CC1)[C@@H]2C5)c1ccccc1 | 192 nM | 1.3 | 87 nM |  |  | 117 nM | 2.2 |  |  | 218 nM |  | inactive | inactive | inactive |  |  |  |  | 
10 | Oc1ccc2c3c1O[C@H]1c4ncc(-c5ccc(Cl)cc5)cc4C=C4[C@@H](C2)N(CC2CC2)CC[C@]431 | 13 nM | 2.2 | 2.71 nM |  |  | 5.97 nM | 4.8 |  |  | 0.58 nM |  | inactive | inactive | inactive |  |  |  |  | 
11 | CN1CC[C@]23c4c5ccc(O)c4O[C@H]2c2ncc(-c4ccc(Cl)cc4)cc2C[C@@]3(OC(=O)CCc2ccccc2)[C@H]1C5 | 0.94 nM | 4.6 | 0.96 nM | 105% | 59% | 4.41 nM | 0.98 | 136 nM | 16% | 1.64 nM | 48 nM |  |  |  |  |  |  |  | 
12 | O=C(CCc1ccccc1)O[C@@]12Cc3cc(-c4ccc(Cl)cc4)cnc3[C@@H]3Oc4c(O)ccc5c4[C@@]31CCN(CC1CC1)[C@@H]2C5 | 2.58 nM | 2.9 | 4.13 nM |  |  | 12 nM | 0.62 | 13 nM | 25% | 1.86 nM |  |  | inactive | inactive |  |  |  |  | 
13 | Oc1ccc2c3c1O[C@H]1c4ncc(-c5ccc(Cl)cc5)cc4C[C@@]4(OC/C=C/c5ccccc5)[C@@H](C2)N(CC2CC2)CC[C@]314 | 3.03 nM | 0.89 | 3.74 nM |  |  | 3.31 nM | 0.81 |  |  |  |  |  | inactive | inactive |  |  |  |  | 
